Laboratory results as given in ChEMBL document CHEMBL1799968, “Dimethyl-diphenyl-propanamide derivatives as nonsteroidal dissociated glucocorticoid receptor agonists” (J Med Chem, 2010).

Tests used:
[1] = molecular target: T1, Progesterone receptor (Homo sapiens, UniProt P06401); experiment: Binding affinity to progesterone receptor by fluorescence polarization assay
T1 sequence (P06401 whole entry): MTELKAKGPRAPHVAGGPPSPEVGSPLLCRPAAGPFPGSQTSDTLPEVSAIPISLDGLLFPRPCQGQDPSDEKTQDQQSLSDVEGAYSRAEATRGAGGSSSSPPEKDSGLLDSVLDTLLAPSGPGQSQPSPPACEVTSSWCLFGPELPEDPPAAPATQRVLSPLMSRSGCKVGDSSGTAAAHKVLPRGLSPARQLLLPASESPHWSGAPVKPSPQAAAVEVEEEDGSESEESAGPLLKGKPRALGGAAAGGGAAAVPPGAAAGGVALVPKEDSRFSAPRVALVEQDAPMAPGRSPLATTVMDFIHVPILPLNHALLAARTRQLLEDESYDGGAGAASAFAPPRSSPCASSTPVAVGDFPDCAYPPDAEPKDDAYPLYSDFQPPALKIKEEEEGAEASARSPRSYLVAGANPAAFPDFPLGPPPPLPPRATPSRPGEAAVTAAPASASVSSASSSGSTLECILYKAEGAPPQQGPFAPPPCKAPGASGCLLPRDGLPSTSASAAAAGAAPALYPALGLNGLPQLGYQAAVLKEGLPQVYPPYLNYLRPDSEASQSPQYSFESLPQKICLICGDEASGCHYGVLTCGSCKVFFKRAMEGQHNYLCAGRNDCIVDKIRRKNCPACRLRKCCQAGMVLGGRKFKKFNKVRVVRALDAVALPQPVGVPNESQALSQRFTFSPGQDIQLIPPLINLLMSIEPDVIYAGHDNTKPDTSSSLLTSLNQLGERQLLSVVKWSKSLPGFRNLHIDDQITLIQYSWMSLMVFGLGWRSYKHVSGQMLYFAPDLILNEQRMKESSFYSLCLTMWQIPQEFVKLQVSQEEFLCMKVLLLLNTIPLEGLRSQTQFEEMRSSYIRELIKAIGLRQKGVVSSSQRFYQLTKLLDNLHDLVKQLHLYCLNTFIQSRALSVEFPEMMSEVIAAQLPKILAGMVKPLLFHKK
Outline: (§1)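 Fluorescence polarization competition of test compound against a fluorescently labelled ligand for binding to full-length receptor or its ligand-binding domain.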

[2] = molecular target: T2, Androgen receptor (Homo sapiens, UniProt P10275); experiment: Binding affinity to androgen receptor by fluorescence polarization assay; outline: as §1
T2 sequence (P10275 whole entry): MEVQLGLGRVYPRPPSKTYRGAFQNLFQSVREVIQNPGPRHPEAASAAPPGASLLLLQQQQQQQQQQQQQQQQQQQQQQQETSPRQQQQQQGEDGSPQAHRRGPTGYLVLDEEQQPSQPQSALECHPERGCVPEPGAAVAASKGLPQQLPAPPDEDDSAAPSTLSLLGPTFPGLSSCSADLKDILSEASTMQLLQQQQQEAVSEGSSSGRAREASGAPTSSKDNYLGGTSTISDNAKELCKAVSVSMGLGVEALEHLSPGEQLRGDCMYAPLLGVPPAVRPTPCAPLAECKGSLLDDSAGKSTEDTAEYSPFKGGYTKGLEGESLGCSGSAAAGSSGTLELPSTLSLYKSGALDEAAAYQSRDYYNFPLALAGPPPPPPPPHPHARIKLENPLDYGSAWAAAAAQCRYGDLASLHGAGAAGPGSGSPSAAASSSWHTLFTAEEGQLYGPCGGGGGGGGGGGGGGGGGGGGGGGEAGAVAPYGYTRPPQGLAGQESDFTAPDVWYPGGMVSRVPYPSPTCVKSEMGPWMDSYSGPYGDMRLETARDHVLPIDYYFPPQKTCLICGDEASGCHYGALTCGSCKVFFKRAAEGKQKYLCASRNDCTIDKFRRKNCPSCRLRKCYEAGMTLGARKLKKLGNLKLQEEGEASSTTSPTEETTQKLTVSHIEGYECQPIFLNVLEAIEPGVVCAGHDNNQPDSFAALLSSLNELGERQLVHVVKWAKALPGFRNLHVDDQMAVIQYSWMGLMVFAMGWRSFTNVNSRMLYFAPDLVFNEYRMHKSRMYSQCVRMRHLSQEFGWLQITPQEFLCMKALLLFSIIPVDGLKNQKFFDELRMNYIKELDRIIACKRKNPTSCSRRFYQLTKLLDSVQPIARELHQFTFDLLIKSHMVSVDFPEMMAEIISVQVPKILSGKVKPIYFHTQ

[3] = molecular target: T3, Glucocorticoid receptor (Homo sapiens, UniProt P04150); experiment: Displacement of GS-red from GRapha by fluorescence polarization assay
T3 sequence (P04150 whole entry): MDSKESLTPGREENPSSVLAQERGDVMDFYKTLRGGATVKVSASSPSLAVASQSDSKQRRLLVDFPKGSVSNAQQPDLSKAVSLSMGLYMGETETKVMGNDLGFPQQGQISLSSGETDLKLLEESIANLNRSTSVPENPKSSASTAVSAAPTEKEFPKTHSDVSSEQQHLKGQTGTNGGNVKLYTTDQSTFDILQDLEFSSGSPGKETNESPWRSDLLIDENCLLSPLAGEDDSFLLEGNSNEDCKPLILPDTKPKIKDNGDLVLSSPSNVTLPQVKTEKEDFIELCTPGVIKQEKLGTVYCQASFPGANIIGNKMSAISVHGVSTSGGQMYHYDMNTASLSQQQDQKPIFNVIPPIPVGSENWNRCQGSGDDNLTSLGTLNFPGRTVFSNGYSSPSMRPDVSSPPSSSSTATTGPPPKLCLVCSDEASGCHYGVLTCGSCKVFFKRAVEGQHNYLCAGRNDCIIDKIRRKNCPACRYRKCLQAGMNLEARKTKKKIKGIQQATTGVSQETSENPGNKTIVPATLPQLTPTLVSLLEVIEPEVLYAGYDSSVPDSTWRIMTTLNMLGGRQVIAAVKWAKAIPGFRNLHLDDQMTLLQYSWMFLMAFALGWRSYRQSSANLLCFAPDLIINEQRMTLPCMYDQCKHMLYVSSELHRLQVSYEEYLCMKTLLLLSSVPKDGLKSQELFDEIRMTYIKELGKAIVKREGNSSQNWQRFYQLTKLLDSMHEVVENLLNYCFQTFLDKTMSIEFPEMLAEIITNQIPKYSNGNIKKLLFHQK

[4] = molecular target: T3, Glucocorticoid receptor; experiment: Transrepression activity of glucocorticoid receptor in human A549 cells expressing AP-1 assessed as inhibition of PMA-induced AP-1 activity by luciferase reporter gene assay; assay type: cell-based
[5] = molecular target: T4, Glucocorticoid receptor (Homo sapiens) (UniProt P04150); experiment: Transrepression activity of glucocorticoid receptor in human A549 cells expressing AP-1 assessed as inhibition of PMA-induced AP-1 activity by luciferase reporter gene assay relative to Dexamethasone; assay type: cell-based
T4 sequence (whole entry): T3 sequence (P04150 whole entry)
Outline: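 Human A549 lung epithelial cells stably transfected with a 5×AP-1 response element luciferase reporter. AP-1 was induced with PMA (15 ng/mL), and inhibition was read as decreased luciferase.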

[6] = molecular target: T3, Glucocorticoid receptor; experiment: Transactivation activity of glucocorticoid receptor ligand binding domain expressed in human NP-1 Hela cells co-expressing GAL4 DNA binding domain by luciferase reporter gene assay; assay type: cell-based
[7] = molecular target: T3, Glucocorticoid receptor; experiment: Transrepression activity of glucocorticoid receptor in human A549 cells assessed as inhibition of IL1beta-stimulated NFkappaB-dependent E-selectin transcription by luciferase reporter gene assay; assay type: cell-based
[8] = molecular target: T4, Glucocorticoid receptor (Homo sapiens); experiment: Transrepression activity of glucocorticoid receptor in human A549 cells assessed as inhibition of IL1beta-stimulated NFkappaB-dependent E-selectin transcription by luciferase reporter gene assay relative to Dexamethasone; assay type: cell-based
[9] = molecular target: T3, Glucocorticoid receptor; experiment: Transactivation activity at glucocorticoid receptor in human 13D3/Huh7 cells assessed as induction of tyrosine aminotransferase activity after 24 hrs; assay type: cell-based, Huh-7
[10] = molecular target: T4, Glucocorticoid receptor (Homo sapiens); experiment: Transactivation activity of glucocorticoid receptor ligand binding domain expressed in human NP-1 Hela cells co-expressing GAL4 DNA binding domain by luciferase reporter gene assay relative to Dexamethasone; assay type: cell-based
Outline: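 HeLa NP-1 cells stably carrying a GAL4 DBD–human GR LBD chimera with a GAL4 luciferase reporter. Agonist activity was read as increased luciferase activity.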

[11] = molecular target: T4, Glucocorticoid receptor (Homo sapiens); experiment: Transactivation activity at glucocorticoid receptor in human 13D3/Huh7 cells assessed as induction of tyrosine aminotransferase activity after 24 hrs relative to Dexamethasone; assay type: cell-based; conditions: Huh-7
Outline: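 Human 13D3/Huh7 hepatoma cells, 20 K/well, were incubated overnight at 37 °C/5% CO2. They were then treated overnight with compounds in assay medium containing 20 μM forskolin. The reaction was stopped with KOH and A340 read. Results are % activation, with EC50 derived.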

Structure (SMILES)	Ki [1]	Ki [2]	Ki [3]	EC50 [4]	Efficacy [5]	EC50 [6]	EC50 [7]	Efficacy [8]	EC50 [9]	Efficacy [10]	Efficacy [11]
Cc1cc([C@H](c2ccccc2)C(C)(C)C(=O)Nc2nncs2)ccc1O	140 nM	> 4000 nM									
CC(C)(C(=O)Nc1nccs1)[C@H](c1ccccc1)c1ccc(O)c(F)c1			4.6 nM	> 10000 nM	16%	> 10000 nM	> 5000 nM	12%	> 5000 nM		
CC(=O)c1cc([C@H](c2ccccc2)C(C)(C)C(=O)Nc2nccs2)ccc1O			7.3 nM	> 10000 nM		> 10000 nM	> 5000 nM	16%	2320 nM		
CC(C)(C(=O)Nc1nccs1)C(c1ccccc1)c1ccc(O)c(F)c1 (racemic)			0.6 nM	51.1 nM	77%	216 nM	37.7 nM	63%	197 nM	39%	41%
CC(C)(C(=O)Nc1nccs1)[C@H](c1ccccc1)c1ccc(O)cc1				> 10000 nM		> 10000 nM			> 10000 nM		
CC(C)(C(=O)Nc1nncs1)[C@@H]1c2ccccc2Oc2cc(O)ccc21			58.7 nM	> 5000 nM		> 10000 nM	> 5000 nM				
CC(C)(C(=O)Nc1nncs1)[C@@H](c1ccccc1)c1ccc(O)c(Br)c1			0.4 nM	12.7 nM	87%	67.2 nM	6.2 nM	75%	46.5 nM	54%	57%
CC(C)(C(=O)Nc1nccs1)[C@@H](c1ccccc1)c1ccc(O)c(C#N)c1	144 nM	> 3000 nM	0.9 nM	506 nM	74%	> 10000 nM	206 nM	48%	> 5000 nM		16%
CC(C)(C(=O)Nc1nccs1)C(c1ccccc1)c1ccc(O)cc1 (racemic)			2.5 nM	61.4 nM	63%	863 nM	125 nM	50%	2580 nM	14%	20%
CC(C)(C(=O)Nc1nncs1)C1c2ccccc2Oc2ccccc21			6 nM	> 5000 nM		> 10000 nM	> 5000 nM				
